# Compounds with a hit are over-represented: about 2% of the library has one in this group of screens.
# STEP block: inhibitors of human striatal-enriched phosphatase STEP; P54829; recombinant STEP, OMFP fluorogenic substrate, fluorescence; inhibition, % at 20 µM; 0.25% of 360,000 active; AID 588621;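 active = inhibition at 20 µM, scaled per plate between control wells, above about 37%, limit read from the data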;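 note: 0% = DMSO with enzyme and substrate and 100% = substrate only without enzyme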
#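 material = STEP tyrosine phosphatase | reagent = fluorogenic phosphatase substrate OMFP at 25 µM final | doses = single compound dose of 20 µM, 1% DMSO final | schedule = 20 min reaction, room temperature, in the dark | measured by = fluorescence, 480/540 nm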
# Scp1 inh: blocks human Scp-1 phosphatase activity; Q9GZU7; Recombinant Scp1, phosphopeptide, malachite green phosphate absorbance; inhibition, % at 20 µM; 0.88% of 340,000 active;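 active = inhibition above about 50% at 20 µM, limit read from the data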;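 note: plate controls were DMSO wells with enzyme for no effect and wells lacking enzyme for full effect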
# Target sequence (Q9GZU7 76-261 limits assumed): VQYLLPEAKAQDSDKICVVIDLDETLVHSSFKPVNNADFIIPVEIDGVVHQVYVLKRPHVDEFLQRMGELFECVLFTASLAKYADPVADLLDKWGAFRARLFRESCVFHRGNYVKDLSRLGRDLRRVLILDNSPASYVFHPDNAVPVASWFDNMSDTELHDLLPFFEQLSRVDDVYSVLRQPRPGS
#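 System: SCP-1 catalytic domain; Reagent: Phospho 17-mer peptide substrate; Doses: one concentration, 20 µM, with 1.0% DMSO; Incubation: 45 min room-temperature reaction, 5 min colour, 30 min stabiliser; Signal: Phosphate-binding colour reagent, absorbance read at 630 nm.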
# LMPTP block: LMPTP (human) inhibition | inhibition, % at 20 µM | 0.22% of 360,000 active | recombinant LMPTP-A, OMFP fluorogenic substrate, fluorescence intensity;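 active = compounds that cut the enzyme signal by at least half of the control window in the single-dose screen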;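 note: plate controls were DMSO wells with enzyme plus substrate for no effect and substrate without enzyme for full effect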
# Target sequence (P24666 whole entry, looked up): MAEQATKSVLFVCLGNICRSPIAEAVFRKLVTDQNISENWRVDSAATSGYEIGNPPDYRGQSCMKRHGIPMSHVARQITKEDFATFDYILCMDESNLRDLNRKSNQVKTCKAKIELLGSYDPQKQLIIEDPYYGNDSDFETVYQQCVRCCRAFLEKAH
#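 Material: LMPTP-A; amount: 0.625 nM enzyme; doses: single 20 µM dose; times: reaction 50 min, room temperature, dark; technique: fluorescence intensity of OMFP turnover product; benchmarks: no-enzyme and uninhibited controls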
# Rpn11 inh: inhibitors of human proteasome Rpn11. inhibition, % at 20 µM. 0.59% of 360,000 active. AID 588493. human 26S proteasome, Ub4-pepOG fluorescence polarization; 20S core pre-blocked with epoxomicin;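 active = inhibition at 20 µM, scaled to each plate's controls, above about 33%, limit read from the data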
# DNMT1 block: blocks human DNA methyltransferase DNMT1; inhibition (reported as % activation of signal), % at 10 µM; P26358; DNMT1 molecular beacon, Hinp1I cleavage, fluorescence; 0.83% of 360,000 active; in the data active = inhibition above about 50%
# * marks the source's active call; other numbers are inactive results; . = not tested or not shown; ! = repeats disagree.
SMILES,STEP block,Scp1 inh,LMPTP block,Rpn11 inh,DNMT1 block
Cc1cc(/C=C2\C(=O)NC(=O)N(c3ccc(F)cc3)C2=O)c(C)n1-c1cccc(C(=O)O)c1,2,11,-1,5,37
CN1CCCCC1Cc1ccccc1 (stereo not given),-1,.,0,3,3
CCCCCCN=Cc1c(O)n(C)c(=O)n(C)c1=O,-1,-6,-2,-4,0
COC1=CC(=O)[C@]2(C=C1OC)OC[C@@H]1Oc3c(ccc4c3C=CC(C)(C)O4)C(=O)[C@@H]12,.,2,.,.,.
O=c1[nH]c2ccccc2n1C1CCN(Cc2ccc(-c3[nH]c4cc5ncnc5cc4nc3-c3ccccc3)cc2)CC1,.,.,84*,.,.
CN1CCc2cc3c(c4c2C1Cc1ccccc1-4)OCO3 (stereo not given),2,5,9,-119,59*
Cc1cccc(-n2c(O)c(/C=C/C=Nc3ccccc3)c(=O)[nH]c2=O)c1,-16,-4,1,.,55*
O=C1Nc2ccccc2/C1=C/c1cnc[nH]1,2,82*,-1,-8,0
CN(C)[C@@H]1C(=O)C(C(N)=O)=C(O)[C@@]2(O)C(=O)C3=C(O)c4c(O)cccc4[C@@](C)(O)C3[C@H](O)C12 (stereo not given in full),18,35,64*,.,89*!
CCOc1ccc(N2C(=O)/C(=C/c3ccco3)C(=O)NC2=S)cc1,100*,94*,92*,.,49
Nc1ccc2ccc3cccc[n+]3c2c1,-35,0,39,-218,109*
COc1ccc(OC(=O)N(C)C[C@H]2OCc3cnnn3CCCC(=O)N([C@H](C)CO)C[C@@H]2C)cc1,2,.,-1,-2,4
CNCC(=O)c1ccc(O)c(O)c1,2,.,56*,9,2
O=C(O)c1ccc2c(c1)C1C(Cl)C(Sc3ccccc3[N+](=O)[O-])CC1C(c1cccc([N+](=O)[O-])c1)N2 (stereo not given),6,-7,6,5,71*
Cc1ccc2c(c1)C1C[N+](C)(CC(=O)c3ccc(Cl)cc3Cl)CCC1N2C(=O)c1ccc(F)cc1 (stereo not given),-2,95*,0,-3,7
CN1C(=O)NC(=O)/C(=C/c2ccc([N+](=O)[O-])o2)C1=O,.,62*,.,.,.
C=CCN1C(=O)NC(=O)/C(=C/c2ccoc2)C1=O,1,28,0,-23,50*
O=[N+]([O-])c1cccc(C2N3CCCN23)c1 (stereo not given),0,-5,-3,1,0
COC(=O)C1=C(c2ccc(OC(F)(F)F)cc2)C[C@@H]2CC[C@H]1N2C(=O)N1CCC(C)CC1,7,-2,2,2,-6
CC[N+]12CCC(CC1)C(C(O)(c1ccccc1)c1ccccc1)C2 (stereo not given),3,-1,-1,0,2
CCc1ccc(N2C(=O)NC(=O)/C(=C\C=C\c3ccco3)C2=O)cc1,1,11,4,.,138*
CCN(CC)C(=O)c1ccc2c(c1)C1C(Cl)C(Sc3ccccc3[N+](=O)[O-])CC1C(C(=O)O)N2 (stereo not given),6,24,50,-33,64*
CCOP(=O)(OCC)C1(O)C(=O)Nc2ccccc21 (stereo not given),-2,-1,-2,8,8
O=C(O)Cn1cc(/C=C2\C(=O)NC(=O)N(Cc3ccco3)C2=O)c2ccccc21,7,53*,5,-12,90*
C[n+]1c(-c2ccccc2)c2cc(N)ccc2c2ccc(N)cc21,6,-4,81*,-28,61*
SMILES,STEP block,Scp1 inh,LMPTP block,Rpn11 inh,DNMT1 block
O=C1NC(=S)NC(=O)C1=Cc1ccc(Br)s1,20,84*,10,34,57*
O=C1NC(=S)NC(=O)C1=Cc1c(Cl)cccc1Cl,2,12,3,-8,14
O=C(O)c1cccc2c1NC(c1cccc([N+](=O)[O-])c1)C1CC(Sc3ccccc3[N+](=O)[O-])C(Cl)C21 (stereo not given),8,1,36,13,85*
CCOC(=O)[C@]12Cc3cc(Cl)ccc3[C@H]1N(C(C)C)C(=O)c1ccccc12,.,.,0,.,.
CCCCn1c(NS(=O)(=O)c2ccccc2)c(C(=O)OCC)c2nc3ccccc3nc21,3,-14,9,8,68*
c1ccc2oc(-c3ccc4c(c3)CNCc3cnnn3-4)cc2c1,1,.,0,5,7

# Screening data deposited in PubChem by Sanford-Burnham Center for Chemical Genomics.
